The list is not random: actives were taken first. Their share in the collection is about 2.7%.
hDAT+cocaine: changed hDAT dopamine uptake under cocaine IC80, either direction, primary screen, cocaine antagonist project, cell-based, LLC-PK1 hDAT, [14C]-dopamine uptake, MLSMR | B-score at 10 µM | LLC-PK1 hDAT cells, [14C]-dopamine uptake with cocaine IC80; actives deviate in either direction | 110,000 compounds, 1.3% hits | Sodium-dependent dopamine transporter (Homo sapiens), Q01959 | AID 449768, 2010;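 active = Z score or B-score, a plate-position-corrected score, falls beyond the plate's 99.7% confidence bounds, in either direction; inactive = both scores lie inside the 99.7% bounds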;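 note: scored against the spread of the other compound wells on the same plate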
LYP act: LYP phosphatase activators, primary screen, biochemical, DiFMUP fluorescence, 2 µM | Tyrosine-protein phosphatase non-receptor type 22 (Homo sapiens), Q9Y2R2 | recombinant LYP; 0 = plate median, 100 = signal doubled | activation, % at 2 µM | 96,000 compounds, 0.11% hits;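 active = activation at 2 µM above a set limit, the mean plus 5 SD, cut at about 37% in these data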
PLK1 PBD inh: Plk1 polo box domain binding inhibitors, primary screen, biochemical, fluorescence polarization. Serine/threonine-protein kinase PLK1 (Homo sapiens), P53350. Plk1 PBD phosphopeptide binding. inhibition, %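 (tested at about 20 µM)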. 97,000 compounds, 0.13% hits. AID 693, 2007; in the data active = inhibition above about 34%, passing the limit was not always enough
LYP inh 2: PTPN22 phosphatase inhibitors, primary screen, biochemical, DiFMUP fluorescence, 2 µM | Tyrosine-protein phosphatase non-receptor type 22 (Homo sapiens), Q9Y2R2 | recombinant LYP catalytic domain | inhibition, % at 2 µM | 96,000 compounds, 0.21% hits;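 active = inhibition at 2 µM at or above a set limit, the screen mean plus 3 SD, cut at about 24% in these data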;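 note: 0% = DMSO with enzyme and 100% = enzyme fully blocked by orthovanadate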
HIV Rev-RRE inh: HIV-1 Rev-RRE binding inhibitors, primary screen, biochemical, FRET, protein-RNA interaction. AID 704, 2007. 97,000 compounds, 0.79% hits. Rev peptide-RRE RNA binding. inhibition, % at 8 µM;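 active = inhibition above the screen-wide mean plus 3 SD, cut at about 35% in these data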;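 note: 0% = median DMSO wells and 100% = median Neomycin B control wells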
Target sequence (P05866 whole entry, looked up): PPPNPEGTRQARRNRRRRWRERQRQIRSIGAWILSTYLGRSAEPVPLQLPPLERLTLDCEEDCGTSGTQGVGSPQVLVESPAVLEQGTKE
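Test system – labelled RRE RNA duplex and labelled Rev peptide · Reagent – labelled Rev peptide · Doses – one concentration, 8 µM nominal · Incubation – 5 + 15 min at 25 °C · Signal – FRET fluorescence readout · Read-out basis – % inhibition of FRET ratio versus controls · Control set – DMSO wells as 0% and neomycin B wells as 100% inhibition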
PLK1 inh: human PLK1 kinase inhibitors, primary screen, biochemical, TR-FRET; recombinant PLK1 kinase, TR-FRET peptide phosphorylation; Serine/threonine-protein kinase PLK1 (Homo sapiens), P53350; 97,000 compounds, 0.53% hits; inhibition, % at 10 µM;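 active = inhibition of 50% or more in the single-concentration screen; inactive = inhibition below 50%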;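 note: 0% = DMSO max control and 100% = H-89 dihydrochloride min control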
The depositor's hits bear a star; / = not tested or not shown; [ ] = remark or other dose.

SMILES	hDAT+cocaine	LYP act	PLK1 PBD inh	LYP inh 2	HIV Rev-RRE inh	PLK1 inh
COc1cccc(/C=C2/CN(C)CC3=C2OC(N)=C(C#N)C3c2cccc(OC)c2)c1 (stereo not given)	-0.31	-1	-10	-6	55*	-6
CCOc1cccc(NC(=O)C2CC(=O)NC(=Nc3ccccc3)S2)c1 (stereo not given)	0.17	-2	7	6	2	-2
O=C1CC(c2ccccc2)n2nc(N3C(=O)c4ccccc4C3=O)nc2N1 (stereo not given)	1.2	-8	0	4	15	-16
COc1ccc(C(=O)/C=C\N2CCOCC2)cc1	-2.7*	-8	-5	6	4	-17
COc1ccc(OC)c(-n2c(SCC(=O)N3CCc4ccccc43)nc3c(c2=O)SCC3)c1	3.2*	/	/	/	/	/
COC(=O)C[C@H]1c2cc(C(F)(F)F)ccc2S(=O)(=O)N1C1CCCC1	0.03	/	/	/	/	/
CNc1ccc(Br)cc(C(=O)/C=C/c2cc(OC)ccc2OC)c1=O	0.93	-9	24	8	55*	22
O=C(Nc1nnc(-c2ccc(Cl)s2)o1)C1CCCCC1	-0.087	0	18	-2	0	-4
Cc1cccn2c(N)c(-c3ccccc3)nc12	0	2	-1	-4	108*[fluorescence artefact?]	-7
COc1cc(-c2c(C#N)c(N)nc3c2CCCC3)ccc1O	-0.23	-2	-6	0	-4	0
CCC(C)c1ccc(OCCn2cc(/C=N/NC(=O)CSc3nnc(C)s3)c3ccccc32)cc1 (stereo not given)	-0.71	-16	-14	16	6	-5
COc1ccc(S(=O)(=O)Nc2ccc(S(=O)(=O)N3CCCCC3)cc2)cc1	1.2	-25	-19	25*	9	-5
Cc1ccc(-c2nc(CS(=O)CC(=O)NCCC(C)C)c(C)o2)cc1 (stereo not given)	0.71	/	9	/	5	67*
CSc1cc(-c2ccc(Cl)cc2)c(C(=O)NC(C)C)s1	-0.29	-3	10	7	6	-9
Cc1ccc(NC(=O)NC(=O)CN2C(=O)NC3(CCc4ccccc43)C2=O)c(C)c1 (stereo not given)	2.5*	0	6	1	8	-1
COc1ccc(C)cc1NC(=O)C(C)N(c1ccc(C)cc1)S(C)(=O)=O (stereo not given)	2.7*	-3	4	6	7	-3
COc1ccc(C2C(C#N)=C3NC(=O)c4c(sc5c4CCCCC5)N3C3=C2C(=O)CC(C)(C)C3)cc1 (stereo not given)	2.3*	-17	-49	19	19	-6
COc1cc(C2C(C#N)=C(N)Oc3cc(N(C)C)ccc32)cc2c1OCO2 (stereo not given)	-1.4	-3	-73	1	92*[fluorescence artefact?]	-16
Cc1ccc(-c2nc3ccccc3c(C(=O)NCc3cccs3)c2C)cc1	1.4	2	-5	-3	3	-6
COc1ccccc1NC(=O)CSc1nnc(COc2ccc(Cl)cc2)n1Cc1ccco1	-0.31	5	14	-8	4	-15
CCOCCCn1c(C)nc2c(c1=O)c1nc3ccccc3nc1n2CCC1=CCCCC1	0.028	-13	-41	13	2	-13
C=C1C(=O)[C@@]23[C@H](O)C[C@@H]4C(C)(C)CC[C@H](O)[C@@]4(C)[C@@H]2CC[C@@H]1[C@H]3O	-0.69	/	/	/	/	/
Cc1oc(CC(C)C)cc1C(=O)Nc1cccc2ccccc12	-6.9*	3	11	-6	6	-4
CCOC(=O)c1c(-c2ccccc2)nc2c(C)cccn12	-0.27	7	-37	-4	4	-7
Cc1ccc(C(=O)Nc2cc(C)c(OCC(=O)N3CCOCC3)c(C)c2)cc1	2.3*	-2	-12	4	10	1
SMILES	hDAT+cocaine	LYP act	PLK1 PBD inh	LYP inh 2	HIV Rev-RRE inh	PLK1 inh
COc1ncccc1-c1nnn(-c2ccc(F)cc2)n1	0.29	/	/	/	/	/
CCCCCCCCOc1ccc(C2OC34CCCCC3C(C#N)(C#N)C2(C#N)C(=N)O4)cc1 (stereo not given)	0.28	-4	10	8	43*	-8
O=C(O)c1ccccc1-c1ccc(/C=c2\sc3nc4cc(Br)cnc4n3c2=O)o1	-0.49	-1	-12	-1	99*[fluorescence artefact?]	-26
Cc1ccc(-c2cc(-c3ccccc3)c3c(N)c(S(C)(=O)=O)sc3n2)cc1	0.73	-9	-22	11	10	-16
CCOc1ccc(Nc2ncnc3c2cnn3Cc2ccccc2)cc1	1.1	0	-4	-3	12	-8
Cc1nc(CC(=O)N2CCN(c3cccc(C)c3C)CC2)cs1	-0.27	-16	-18	16	2	5
Cc1cc(-c2cc(C(=O)Nc3ccccc3)on2)nc(NC2CCCC2)n1	1.8	/	/	/	/	/
CCNc1nc(NC(C)C)nc(OCCOC(=O)Nc2ccccc2)n1	3.6*	15	5	-21	4	-18
CCOC(=O)N1CCC(NC(=O)C2CCCN(C(=O)N3CCOc4ccccc43)C2)CC1 (stereo not given)	0.019	/	/	/	/	/
CCOc1ccccc1NC(=O)c1cc(CC(C)C)oc1C	0.24	-6	2	6	11	-2
CCn1cc(C(=O)NC2CCCCC2C)c(=O)c2ccc(C)nc21 (stereo not given)	0.81	27	12	-28	4	-8
Cc1ccccc1C1C(C#N)=C2N=C(N)c3c(sc4c3CCCCC4)N2C2=C1C(=O)CCC2 (stereo not given)	2.1	-7	-8	9	66*	-16
COc1c(N2C[C@@H]3CCCN[C@@H]3C2)c(F)cc2c(=O)c(C(=O)O)cn(C3CC3)c12	1.3	/	/	/	/	/
CCOc1ccc2cc(/C=C/C(=O)c3ccco3)c(Cl)nc2c1	/	3	-23	-3	53*	-10
Cc1ccnc(NS(=O)(=O)c2ccc(NC(=O)C3CCCCC3)cc2)n1	0.4	3	-13	-6	3	-13
CCC(=O)NC(=S)Nc1ccc(Cl)cn1	2.2*	-3	-16	6	5	1
Cc1ccccc1N1C(N)=NC(N)=NC1(C)C	-0.24	6	-14	-7	9	-5
CCCN1CCC2(CC1)C(C#N)=C(N)Oc1c2sc2nc(C)cc(C)c12	0.049	-2	-4	7	50*	-6
Cc1cc(N2C(=O)C3CC=CC(C)C3C2=O)no1 (stereo not given)	-9.4*	1	27	-2	8	-12
CC(C)CCNC(=O)C1CCCN1C(=O)NC1CCCCC1 (stereo not given)	-0.49	3	-2	-5	4	-18
O=C(CCn1c(=O)[nH]c2ccsc2c1=O)Nc1ccc(F)c(F)c1	-0.86	-1	-6	-1	5	-13

Assay outcomes: PubChem, several laboratories
